From ChEMBL document CHEMBL1154473, “Synthesis, antitumor evaluation and DNA binding studies of novel amidino-benzimidazolyl substituted derivatives of furyl-phenyl- and thienyl-phenyl-acrylates, naphthofurans and naphthothiophenes” (Eur J Med Chem, 2008) come the findings set out here.

Assay [1] deals with DNA. Briefly: Binding affinity to calf thymus DNA assessed as relative fluorescence intensity by fluorescence emission spectra analysis relative to control. It is filed as nucleic-acid assay. The settings on record: Bos taurus. In outline:
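Fluorimetric titration: portions of ct-DNA (phosphate concentration determined spectroscopically; sonicated, filtered) added to compound in sodium cacodylate buffer pH 7.0, I = 0.05 mol dm-3; excitation 360–374 nm depending on compound to avoid inner filter effects, emission monitored at 400 nm; data corrected for dilution; fluorescence change expressed versus compound/ct-DNA ratio r.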

The subject of assay [2] is DNA. Put plainly: Binding affinity to calf thymus DNA assessed as hypochromic effect by UV-vis spectra analysis. It is filed as nucleic-acid assay. Further details: concentration or dose not given beside the values. The following applies: Bos taurus.
The test system of assay [3] is DNA. Put plainly: Binding affinity to calf thymus DNA in sodium cacodylate buffer at compound/DNA ratio < 0.1 pH 7 by fluorimetric titration. Type of assay: nucleic-acid assay. The following applies: Bos taurus. An outline of the steps:
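Compound solution in sodium cacodylate buffer (pH 7.0, I = 0.05 mol dm⁻³) titrated with portions of ct-DNA (6.31 × 10⁻³ mol dm⁻³), data corrected for dilution. Excitation at 360–374 nm, chosen per compound to avoid inner filter effects, with emission monitored at 400 nm. Ks and n obtained by non-linear least-squares Scatchard fitting of data at r < 0.1.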

Assay [4] deals with DNA. Put plainly: Binding affinity to calf thymus DNA in sodium cacodylate buffer assessed as melting temperature at compound/DNA ratio 0.1 at pH 7. It is filed as nucleic-acid assay. The following applies: Bos taurus. In outline:
(§1)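 ct-DNA dissolved in sodium cacodylate buffer (I = 0.05 mol dm⁻³, pH 7), sonicated, filtered, with concentration taken spectroscopically as phosphate. Absorbance at 260 nm followed against temperature, heating 1 °C/min. Ligand absorbance subtracted and scale normalized. Tm taken as transition midpoint from first-derivative maximum or tangent method. ΔTm = Tm(complex) − Tm(free DNA). Error ±0.5 °C.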

The nature of assay [5]: Antiproliferative activity against human WI38 cells after 72 hrs by MTT assay. Type of assay: cell-based. The following applies: WI-38, 72 h. In outline:
(§2)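 Cells seeded on day 0 at 1–3 × 10⁴ cells/ml, density set by each line's doubling time. Compounds added in five 10-fold dilutions (10⁻⁸–10⁻⁴ M), freshly prepared on test day, with DMSO solvent control matched to working concentrations. Incubated 72 h, then MTT read-out of dehydrogenase activity in viable cells gives percentage of growth. Four parallel samples per point, three independent experiments.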
For orientation: Formazan colour is commonly taken as a measure of viable cells.

For a further assay, the system named is HeLa. Put plainly: Antiproliferative activity against human HeLa cells after 72 hrs by MTT assay. Type of assay: functional, cell-based. An outline of the steps: as §2
The next assay has as its system MIA PaCa-2. Briefly: Antiproliferative activity against human MIAPaCa2 cells after 72 hrs by MTT assay. It is filed as functional, cell-based. The settings on record: MIA PaCa-2, 72 h. An outline of the steps:
as §2

In a further assay the test system is SW-620. Put plainly: Antiproliferative activity against human SW620 cells after 72 hrs by MTT assay. The following applies: SW-620, 72 h. Type of assay: functional, cell-based. In outline:
as §2

In a further assay the test system is MCF7. Put plainly: Antiproliferative activity against human MCF7 cells after 72 hrs by MTT assay. The settings on record: MCF7, 72 h. Type of assay: functional, cell-based. An outline of the steps:
as §2

A further assay relates to NCI-H460. Put plainly: Antiproliferative activity against human H460 cells after 72 hrs by MTT assay. Type of assay: functional, cell-based. The settings on record: NCI-H460, 72 h. In outline:
as §2

The test system of assay [6] is DNA. Briefly: Binding affinity to calf thymus DNA in sodium cacodylate buffer assessed as melting temperature at compound/DNA ratio 0.2 at pH 7. Type of assay: nucleic-acid assay. The following applies: Bos taurus. In outline: as §1
Assay [7] deals with DNA. Briefly: Binding affinity to calf thymus DNA in sodium cacodylate buffer assessed as melting temperature at compound/DNA ratio 0.3 at pH 7. It is filed as nucleic-acid assay. The following applies: Bos taurus. In outline: as §1
Assay [8] deals with DNA. Put plainly: Binding affinity to calf thymus DNA in sodium cacodylate buffer at compound/DNA ratio 0.5 pH 7 by fluorimetric titration. It is filed as nucleic-acid assay. The following applies: Bos taurus.

Usually ΔTm stands for the change in melting temperature against a reference sample. What is called IC50 is the concentration needed to halve the response being measured. Turning to `COC(=O)c1cc2oc(-c3nc4cc(C(=N)NC(C)C)ccc4[nH]3)cc2c2ccccc12`, the Flu intensity in the assay on DNA [1] is 790 a.u. For the same compound, in the assay with DNA [2], the Activity amounted to 51%. For the same compound, the log Ks in the assay on DNA [3] is 4.2. The ΔTm in the assay with DNA [4] is 1.8 °C; in the assay on DNA [6] it was 2.6 °C; in the assay on DNA [7] it was 3.8 °C. In addition, the IC50 in assay [5] was greater than 100 µM; in the assay on HeLa it was 18 µM; with MIA PaCa-2 it was 21 µM; in the assay with SW-620, 35 µM; in the assay on MCF7 it was 1000 nM; in the assay with NCI-H460 it was 18 µM.

As to `CCOC(=O)/C(=C/c1ccc(-c2nc3cc(C(=N)NC(C)C)ccc3[nH]2)o1)c1ccc(C#N)cc1`, the Flu intensity in the assay with DNA [1] was 161 a.u. For the same compound, the Activity in the assay on DNA [2] turned out to be 10%. Also, the ΔTm in the assay with DNA [4] was 0.6 °C; with DNA [6] it was 0.8 °C; in the assay with DNA [7], 1.3 °C. Besides, the IC50 in assay [5] came to 36 µM; in the assay with HeLa it was 28 µM; in the assay with MIA PaCa-2 it was 21 µM; in the assay on SW-620, 62 µM; in the assay with MCF7, 2000 nM; with NCI-H460, 31 µM. Moreover, in the assay with DNA [8], the log Ks stood at 5.6.

`COC(=O)/C(=C/c1ccc(-c2nc3cc(C(=N)NC(C)C)ccc3[nH]2)s1)c1ccccc1`: in the assay on DNA [1], the Flu intensity was 232 a.u. Also, the Activity with DNA [2] came to 18%. The figures for the ΔTm in the assay on DNA [4], in the assay on DNA [6] and in the assay on DNA [7] were 1.7 °C, 2.3 °C and 2.7 °C, respectively. In addition, the IC50 in assay [5] was greater than 100 µM; with HeLa, 30 µM; with MIA PaCa-2 it was 13 µM; in the assay with SW-620 it was 62 µM; with MCF7, 1000 nM; in the assay with NCI-H460, 37 µM.

Regarding `COC(=O)/C(=C/c1ccc(-c2nc3cc(C(=N)NC(C)C)ccc3[nH]2)o1)c1ccccc1`, the Flu intensity in the assay with DNA [1] amounted to 147 a.u. Besides, the Activity with DNA [2] turned out to be 8%. The ΔTm with DNA [4], with DNA [6] and with DNA [7] was 0 °C throughout. Also, the concentration for half-maximal inhibition (IC50) in [5] turned out to be 13 µM; in the assay with HeLa, 17 µM; with MIA PaCa-2, 19 µM; with SW-620, 14 µM; with MCF7, 9000 nM; in the assay with NCI-H460, 13 µM.

For the compound `CCOC(=O)c1cc2oc(-c3nc4cc(C(=N)NC(C)C)ccc4[nH]3)cc2c2cc(C#N)ccc12`, the Flu intensity with DNA [1] was 282 a.u. Moreover, the Activity in the assay with DNA [2] was 10%. Besides, the log Ks with DNA [3] came to 5. Further, the results for the ΔTm in the assay with DNA [4], in the assay on DNA [6] and with DNA [7] were 1 °C, 1.4 °C and 1.6 °C, respectively. Moreover, the half-inhibitory concentration (IC50) in assay [5] is greater than 100 µM; with HeLa, 72 µM; in the assay on MIA PaCa-2 it was 61 µM; with SW-620, 85 µM; in the assay with MCF7, 6000 nM; with NCI-H460 it was greater than 100 µM.

For `COC(=O)c1cc2sc(-c3nc4cc(C(=N)NC(C)C)ccc4[nH]3)cc2c2ccccc12`, in the assay with DNA [1], the Flu intensity was found to be 916 a.u. The Activity in the assay with DNA [2] was 15%. Besides, the log Ks in the assay with DNA [3] amounted to 4.7. Besides, the figures for the ΔTm in the assay with DNA [4], in the assay with DNA [6] and in the assay with DNA [7] were 3.9 °C, 4.9 °C and 5.8 °C, respectively. The 50% inhibitory concentration (IC50) in assay [5] stood at 71 µM; with HeLa it was 15 µM; in the assay with MIA PaCa-2 it was 16 µM; with SW-620, 29 µM; with MCF7, 2000 nM; with NCI-H460, 24 µM.
